Test results as given in ChEMBL document CHEMBL4765399, “Design, synthesis, and biological evaluation of 5-((8-methoxy-2-methylquinolin-4-yl)amino)-1H-indole-2-carbohydrazide derivatives as novel Nur77 modulators” (Eur J Med Chem, 2020).
Active and inactive are the calls of the source. No cut-off for these calls is given here.

Assays:
HepG2 [1] = experiment: Induction of autophagy in human HepG2 cells assessed as p62 degradation by western blot analysis; format: functional, cell-based
HepG2 [2] = experiment: Induction of apoptosis in human HepG2 cells transfected with shRNA assessed as early apoptotic cells at 2 uM incubated for 12 hrs by Annexin V-FITC/PI staining based flow cytometry (reference value: 5.09%); format: functional
[3] = molecular target: Nuclear receptor subfamily 4immunitygroup A member 1 (Homo sapiens, UniProt P22736); experiment: Binding affinity to Nur77 ligand binding domain (unknown origin) assessed as fast association/dissociation kinetics by surface plasmon resonance analysis; conditions: filed as modulator
Outline: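 SPR with Nur77-LBD, analyte injected at a series of concentrations; KD (equilibrium dissociation constant) and association/dissociation kinetics derived from the sensorgrams.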

HepG2 [4] = experiment: Induction of apoptosis in human HepG2 cells assessed as Bax/Bcl-2 ratio at 2 uM pretreated with autophagy inhibitor, 3-methyladenine for 2 hrs followed by incubation with compound for 12 hrs by Western blot analysis; format: functional, cell-based
HepG2 [5] = experiment: Antitumor activity against human HepG2 cells xenografted in BALB/c mouse assessed as reduction in PCNA expression in tumor tissue at 10 to 20 mg/kg/day, ip for 15 days by immunocytochemistry staining; format: functional, organism-based; conditions: dose 10-20 mg/kg/day, time 15.0 day
Outline: (§1)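 HepG2 cells (5×10^6) injected subcutaneously into flanks of 4-week-old male Balb/c nude mice. At about 100 mm³, 15 mice were randomized to vehicle, 10 or 20 mg/kg i.p. once daily for 15 days. Tumors were then excised for immunostaining of paraffin sections (5 μm) or for western blot.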

HepG2 [6] = experiment: Induction of apoptosis in human HepG2 cells assessed as increase in cleaved PARP level at 0.5 to 2 uM incubated for 12 hrs by Western blot analysis; format: functional, cell-based; conditions: dose 0.5-2 µM
Outline: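 HepG2 cells exposed 12 h to graded concentrations. RIPA lysates with protease/phosphatase inhibitors, 40–80 µg protein by SDS-PAGE onto nitrocellulose, probed for PARP cleavage, chemiluminescent detection.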

HepG2 [7] = experiment: Induction of apoptosis in human HepG2 cells assessed as cleaved PARP expression at 2 uM pretreated with autophagy inhibitor, 3-methyladenine for 2 hrs followed by incubation with compound for 12 hrs by Western blot analysis; format: functional, cell-based
Outline: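 HepG2 cells grown to confluence were pretreated 2 h with 2 mM 3-MA (autophagy inhibitor) or 2 mM 4-PBA (ER stress inhibitor), then exposed to compound for 12 h. Proteins (40–80 µg, RIPA lysate) were resolved by SDS-PAGE and blotted for PARP, cleaved caspase-3/-9, Bcl-2 and Bax, with chemiluminescent detection.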

HepG2 [8] = experiment: Disruption of mitochondrial membrane potential in human HepG2 cells assessed as green fluorescence intensity at 2 uM incubated for 12 hrs by JC-1 staining based flow cytometry (reference value: 41669 units); format: functional
HepG2 [9] = experiment: Antitumor activity against human HepG2 cells xenografted in BALB/c mouse assessed as induction of autophagy by measuring increase in LC3-II level in tumor tissue at 10 to 20 mg/kg/day, ip administered for 15 days by western blot analysis; format: functional, organism-based; conditions: dose 10-20 mg/kg/day, time 15.0 day; outline: as §1
HepG2 [10] = experiment: Disruption of mitochondrial membrane potential in human HepG2 cells transfected with shNur77 assessed as red fluorescence intensity at 2 uM incubated for 12 hrs by JC-1 staining based flow cytometry (reference value: 21319 units); format: functional
HepG2 [11] = experiment: Antitumor activity against human HepG2 cells xenografted in BALB/c mouse assessed as reduction in PCNA expression in tumor tissue at 10 to 20 mg/kg/day, ip for 15 days by western blot analysis; format: functional, organism-based; conditions: dose 10-20 mg/kg/day, time 15.0 day; outline: as §1
HepG2 [12] = experiment: Upregulation of Nur77 expression in human HepG2 cells at 2 uM measured after 1 to 6 hrs by western blot analysis; format: functional, cell-based; conditions: time 1-6 hrs
Outline: (§2)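 HepG2, QGY-7703 and SMMC-7721 cells treated with the indicated concentrations for 6 h. HepG2 also given 2.0 µM over a time course. Lysis in RIPA with protease and phosphatase inhibitors; 40-80 µg protein by SDS-PAGE, nitrocellulose transfer. Membranes blocked with 5% milk, primary antibody overnight, HRP secondary, chemiluminescence. GAPDH as loading control.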

HepG2 [13] = experiment: Upregulation of Nur77 expression in human HepG2 cells incubated for 6 hrs by Western blot analysis; format: functional, cell-based; conditions: dose 0.5-2 µM; outline: as §2
HepG2 [14] = experiment: Antitumor activity against human HepG2 cells xenografted in BALB/c mouse assessed as tumor growth inhibition at 20 mg/kg/day, ip administered for 15 days; format: functional; conditions: 360 h, time 15 day
Outline: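 Subcutaneous flank xenograft of 5×10^6 HepG2 cells in 4-week-old male Balb/c nude mice. At about 100 mm³, 15 mice were randomized into three groups: vehicle, 10 or 20 mg/kg i.p. daily for 15 days. Tumor size was measured every day, and tumors were excised and weighed at the end.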

HepG2 [15] = experiment: Induction of apoptosis in human HepG2 cells assessed as early apoptotic cells at 2 uM incubated for 12 hrs by Annexin V-FITC/PI staining based flow cytometry (reference value: 3.99 to 5.35%); format: functional
HepG2 [16] = experiment: Disruption of mitochondrial membrane potential in human HepG2 cells assessed as red fluorescence intensity at 2 uM incubated for 12 hrs by JC-1 staining based flow cytometry (reference value: 23598 units); format: functional
HepG2 [17] = experiment: Induction of autophagy in human HepG2 cells assessed as increase in GFP-LC3 puncta formation at 2 uM after 6 hrs by fluorescence microscopic method; format: functional, cell-based
Outline: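 HepG2, or HepG2 and shNur77 HepG2, transfected with GFP-LC3, then given vehicle or 2.0 µM for 6 h; GFP-LC3 puncta visualised by fluorescence microscopy alongside phase-contrast images.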

HepG2 [18] = experiment: Induction of autophagy in Nur77 knockout human HepG2 cells assessed as increase in LC3-II expression at 2 uM measured after 6 to 12 hrs by Western blot analysis; format: functional, cell-based; conditions: time 6-12 hrs
Outline: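 Scrambled-control and shNur77 HepG2 given DMSO or 2.0 µM for 6 or 12 h; immunoblotting of RIPA lysates for LC3, Beclin1 and Nur77 after SDS-PAGE and nitrocellulose transfer, chemiluminescent detection.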

HepG2 [19] = experiment: Induction of endoplasmic reticulum stress in Nur77 […] human HepG2 cells assessed as bip protein expression at 2 uM incubated for 6 to 12 hrs by Western blot analysis; format: functional, cell-based; conditions: time 6-12 hrs
Outline: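 HepG2 and shNur77 HepG2 exposed to DMSO or 2.0 µM for 6 and 12 h; lysates immunoblotted for TRB3, Bip, CHOP and Nur77 (SDS-PAGE, nitrocellulose, overnight primary antibodies, HRP secondary, chemiluminescence).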

QGY-7703 = experiment: Induction of autophagy in human QGY-7703 cells assessed as increase in LC3-II expression measured after 12 hrs by Western blot analysis; format: functional, cell-based; conditions: dose 0.5-2 µM
Outline: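 HepG2, QGY-7703 and SMMC-7721 treated with graded concentrations for 12 h. Lysed in RIPA with inhibitors; 40-80 µg protein separated by SDS-PAGE, blotted to nitrocellulose, blocked 1 h in 5% milk, primary antibodies overnight (LC3, Beclin1, Bip, CHOP, TRB3), HRP secondaries, chemiluminescence.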

HepG2 [20] = experiment: Antitumor activity against human HepG2 cells xenografted in BALB/c mouse assessed as induction of ER stress by measuring increase in CHOP level in tumor tissue at 10 to 20 mg/kg/day, ip administered for 15 days by immunohistochemical analysis; format: functional, organism-based; conditions: dose 10-20 mg/kg/day, time 15.0 day; outline: as §1

Chain of Nuclear receptor subfamily 4immunitygroup A member 1 (P22736 whole entry, the tested form may be a part): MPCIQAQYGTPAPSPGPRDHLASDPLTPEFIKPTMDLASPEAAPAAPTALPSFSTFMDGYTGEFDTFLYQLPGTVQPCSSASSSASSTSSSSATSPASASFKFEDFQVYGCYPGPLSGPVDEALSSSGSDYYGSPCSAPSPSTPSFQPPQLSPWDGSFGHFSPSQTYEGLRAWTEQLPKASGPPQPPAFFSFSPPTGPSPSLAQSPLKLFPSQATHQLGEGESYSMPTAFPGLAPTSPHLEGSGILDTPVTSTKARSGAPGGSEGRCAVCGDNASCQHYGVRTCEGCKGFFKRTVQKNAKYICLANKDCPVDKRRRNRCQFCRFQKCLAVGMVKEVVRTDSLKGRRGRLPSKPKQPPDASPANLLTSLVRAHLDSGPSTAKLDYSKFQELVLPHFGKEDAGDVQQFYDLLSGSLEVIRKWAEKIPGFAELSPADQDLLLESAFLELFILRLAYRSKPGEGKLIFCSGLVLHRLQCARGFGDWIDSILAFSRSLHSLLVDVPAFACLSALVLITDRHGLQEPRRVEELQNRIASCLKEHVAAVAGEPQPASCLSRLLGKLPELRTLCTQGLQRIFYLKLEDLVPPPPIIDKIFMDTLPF

COc1cccc2c(Nc3ccc4[nH]c(C(=O)N/N=C/c5ccc(SC)cc5)cc4c3)cc(C)nc12
Activity (HepG2 [1]): inactive
Activity (HepG2 [2]): 16.2%
Activity [3]: Active
Activity (HepG2 [4]): inactive
Activity (HepG2 [5]): Active
Activity (HepG2 [6]): Dose-dependent effect
Activity (HepG2 [7]): inactive
Activity (HepG2 [8]): 71731 U
Activity (HepG2 [9]): Active
Activity (HepG2 [10]): 18938 U
Activity (HepG2 [11]): Active
Activity (HepG2 [12]): Active
Activity (HepG2 [13]): Dose-dependent effect
inhibition in vivo at 20 mg/kg/day (HepG2 [14]): 62.4%
Activity (HepG2 [15]): 13%
Activity (HepG2 [16]): 10298 U
Activity (HepG2 [17]): Active
Activity (HepG2 [18]): inactive
Activity (HepG2 [19]): inactive
Activity (QGY-7703): Dose-dependent effect
Activity (HepG2 [20]): Active
